Data as given in ChEMBL document CHEMBL2417469, “Synthesis of novel analogs of 2-pyrazoline obtained from [(7-chloroquinolin-4-yl)amino]chalcones and hydrazine as potential antitumor and antimalarial agents” (Eur J Med Chem, 2013).

What was measured:
Format in all cases: functional
SK-OV-3 = assay: Cytotoxicity against human SKOV3 cells after 48 hrs by SRB assay; details: SK-OV-3, 48 h
Method in brief: (§1)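 NCI 60-cell-line screen. Cells preincubated 24 h at 37 °C, 5% CO2; time-zero plates TCA-fixed. Compounds dissolved in DMSO and tested at five concentrations (100, 10, 1.0, 0.1, 0.01 µM) for 48 h continuous exposure. Adherent cells fixed with cold TCA (10% final), then SRB stained; absorbance at 515 nm. GI50, TGI and LC50 calculated from growth relative to time-zero and untreated controls.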

U-251 = assay: Cytotoxicity against human U251 cells after 48 hrs by SRB assay; details: U-251, 48 h; for CC50: read-out: LC50 (the source's name)
Method in brief: (§2)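 NCI 60-cell screen. Cells grew 24 h (37 °C, 5% CO2) before compound was added. Compounds were in DMSO and diluted in medium with gentamicin, then tested at five levels (100, 10, 1.0, 0.1, 0.01 µM) with 48 h continuous exposure. Adherent cells were fixed with TCA (10% final) and stained with 0.4% SRB, absorbance read at 515 nm. A time-zero plate was included. LC50 is the concentration giving 50% loss of protein relative to time zero.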

HL-60(TB) = assay: Cytotoxicity against human HL-60(TB) cells after 48 hrs by SRB assay; details: HL-60, 48 h; for CC50: read-out: LC50 (the source's name); method in brief: as §1
A498 = assay: Cytotoxicity against human A498 cells after 48 hrs by SRB assay; details: A498, 48 h; for CC50: read-out: LC50 (the source's name); method in brief: as §1
TK-10 = assay: Cytotoxicity against human TK10 cells after 48 hrs by SRB assay; details: TK-10, 48 h; method in brief: as §2
OVCAR-4 = assay: Cytotoxicity against human OVCAR4 cells after 48 hrs by SRB assay; details: OVCAR-4, 48 h; method in brief: as §1
SF-295 = assay: Cytotoxicity against human SF295 cells after 48 hrs by SRB assay; details: SF-295, 48 h; method in brief: as §1
MOLT-4 = assay: Cytotoxicity against human MOLT4 cells after 48 hrs by SRB assay; details: MOLT-4, 48 h; method in brief: as §1
786-0 = assay: Cytotoxicity against human 786-0 cells after 48 hrs by SRB assay; details: 786-0, 48 h; method in brief: as §1
NCI/ADR-RES = assay: Cytotoxicity against human NCI/ADR-RES cells after 48 hrs by SRB assay; details: for CC50: read-out: LC50 (the source's name); method in brief: as §1
Hs-578T = assay: Cytotoxicity against human Hs578T cells after 48 hrs by SRB assay; method in brief: as §1
Malme-3M = assay: Cytotoxicity against human MALME-3M cells after 48 hrs by SRB assay; method in brief: as §1
NCI-H23 = assay: Cytotoxicity against human NCI-H23 cells after 48 hrs by SRB assay; details: NCI-H23, 48 h; for CC50: read-out: LC50 (the source's name); method in brief: as §1
UO-31 = assay: Cytotoxicity against human UO31 cells after 48 hrs by SRB assay; details: UO-31, 48 h; method in brief: as §2
MDA-MB-468 = assay: Cytotoxicity against human MDA-MB-468 cells after 48 hrs by SRB assay; details: MDA-MB-468, 48 h; method in brief: as §1
MDA-MB-435 = assay: Cytotoxicity against human MDA-MB-435 cells after 48 hrs by SRB assay; details: MDA-MB-435, 48 h; method in brief: as §1
MCF7 = assay: Cytotoxicity against human MCF7 cells after 48 hrs by SRB assay; details: MCF7, 48 h; for CC50: read-out: LC50 (the source's name); method in brief: as §1
ACHN = assay: Cytotoxicity against human ACHN cells after 48 hrs by SRB assay; details: for CC50: read-out: LC50 (the source's name); method in brief: as §1
SNB-75 = assay: Cytotoxicity against human SNB75 cells after 48 hrs by SRB assay; details: SNB-75, 48 h; method in brief: as §2
OVCAR-3 = assay: Cytotoxicity against human OVCAR3 cells after 48 hrs by SRB assay; details: OVCAR-3, 48 h; method in brief: as §1
DU-145 = assay: Cytotoxicity against human DU145 cells after 48 hrs by SRB assay; details: DU-145, 48 h; method in brief: as §1
BT-549 = assay: Cytotoxicity against human BT549 cells after 48 hrs by SRB assay; details: BT-549, 48 h; method in brief: as §1
OVCAR-5 = assay: Cytotoxicity against human OVCAR5 cells after 48 hrs by SRB assay; details: OVCAR-5, 48 h; method in brief: as §1
NCI-H460 = assay: Cytotoxicity against human NCI-H460 cells after 48 hrs by SRB assay; details: NCI-H460, 48 h; method in brief: as §1
HCT-15 = assay: Cytotoxicity against human HCT15 cells after 48 hrs by SRB assay; details: HCT-15, 48 h; method in brief: as §1
SF-539 = assay: Cytotoxicity against human SF539 cells after 48 hrs by SRB assay; details: SF-539, 48 h; for CC50: read-out: LC50 (the source's name); method in brief: as §1
M14 = assay: Cytotoxicity against human M14 cells after 48 hrs by SRB assay; details: M14, 48 h; for CC50: read-out: LC50 (the source's name); method in brief: as §1
SR = assay: Cytotoxicity against human SR cells after 48 hrs by SRB assay; method in brief: as §2
HCT-116 = assay: Cytotoxicity against human HCT116 cells after 48 hrs by SRB assay; details: HCT-116, 48 h; method in brief: as §1
Plasmodium falciparum = assay: Antimalarial activity against Plasmodium falciparum NF54 infected in human serum at 20 ug/ml after 48 hrs by fluorometric method
Method in brief: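 Asynchronous P. falciparum NF54 at 1.5–2% parasitemia, 5% hematocrit in RPMI with 10% human serum, exposed 48 h at 37 °C under 90% N2/5% CO2/5% O2 at the stated concentration; parasite DNA stained with ethidium bromide after proteinase K lysis; viability % = (Flu treated − medium)/(Flu untreated − medium) ×100; triplicate.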

CCRF-CEM = assay: Cytotoxicity against human CCRF-CEM cells after 48 hrs by SRB assay; method in brief: as §1
SK-MEL-5 = assay: Cytotoxicity against human SK-MEL-5 cells after 48 hrs by SRB assay; details: SK-MEL-5, 48 h; method in brief: as §1
PC-3 = assay: Cytotoxicity against human PC3 cells after 48 hrs by SRB assay; details: PC-3, 48 h; method in brief: as §1
MDA-MB-231 = assay: Cytotoxicity against human MDA-MB-231 cells after 48 hrs by SRB assay; details: MDA-MB-231, 48 h; method in brief: as §1

COc1ccc(C2CC(c3ccc(Nc4ccnc5cc(Cl)ccc45)cc3)=NN2C=O)cc1 (stereo not drawn)
GI50 (SK-OV-3): > 100 µM
LC50 (concentration killing 50% of cells) (SK-OV-3): > 100 µM
GI50 (U-251): 1.5 µM
CC50 (U-251): > 100 µM
GI50 (HL-60(TB)): 2.23 µM
CC50 (HL-60(TB)): > 100 µM
GI50 (A498): > 100 µM
CC50 (A498): > 100 µM
GI50 (TK-10): 20.9 µM
LC50 (concentration giving 50% cell loss vs time zero) (TK-10): > 100 µM
GI50 (OVCAR-4): 13.4 µM
LC50 (OVCAR-4): > 100 µM
GI50 (SF-295): 24.8 µM
LC50 (SF-295): > 100 µM
GI50 (MOLT-4): 2.54 µM
LC50 (MOLT-4): > 100 µM
GI50 (786-0): 32 µM
LC50 (786-0): > 100 µM
GI50 (NCI/ADR-RES): 7.04 µM
CC50 (NCI/ADR-RES): > 100 µM
GI50 (Hs-578T): > 100 µM
LC50 (50% net cell kill) (Hs-578T): > 100 µM
LC50 (Malme-3M): > 100 µM
GI50 (NCI-H23): 5.06 µM
CC50 (NCI-H23): > 100 µM
GI50 (UO-31): 19.7 µM
LC50 (UO-31): > 100 µM
GI50 (MDA-MB-468): 1 µM
LC50 (MDA-MB-468): > 100 µM
GI50 (MDA-MB-435): 1.72 µM
LC50 (MDA-MB-435): > 100 µM
GI50 (MCF7): 8.78 µM
CC50 (MCF7): > 100 µM
GI50 (ACHN): 7.02 µM
CC50 (ACHN): > 100 µM
GI50 (SNB-75): > 100 µM
LC50 (50% net cell kill) (SNB-75): > 100 µM
GI50 (OVCAR-3): 14.5 µM
LC50 (OVCAR-3): > 100 µM
GI50 (DU-145): 38 µM
LC50 (concentration killing 50% of cells) (DU-145): > 100 µM
GI50 (BT-549): 10.9 µM
LC50 (50% net cell kill vs time zero) (BT-549): > 100 µM
GI50 (OVCAR-5): > 100 µM
LC50 (OVCAR-5): > 100 µM
GI50 (NCI-H460): > 100 µM
LC50 (NCI-H460): > 100 µM
GI50 (HCT-15): 2.97 µM
LC50 (concentration killing 50% of cells relative to time zero) (HCT-15): > 100 µM
GI50 (SF-539): > 100 µM
CC50 (SF-539): > 100 µM
GI50 (M14): 7.67 µM
CC50 (M14): > 100 µM
GI50 (SR): 2.83 µM
LC50 (SR): > 100 µM
GI50 (HCT-116): 9.97 µM
LC50 (HCT-116): > 100 µM
inhibition at 20 µg/mL (Plasmodium falciparum): 0%
GI50 (CCRF-CEM): 2.71 µM
LC50 (concentration killing 50% of cells relative to time zero) (CCRF-CEM): > 100 µM
GI50 (SK-MEL-5): 0.62 µM
LC50 (concentration killing 50% of cells present at time zero) (SK-MEL-5): > 100 µM
GI50 (PC-3): 9.43 µM
LC50 (PC-3): > 100 µM
GI50 (MDA-MB-231): 20.1 µM
LC50 (concentration killing 50% of cells present at time zero) (MDA-MB-231): > 100 µM

COc1cc(C2CC(c3ccc(Nc4ccnc5cc(Cl)ccc45)cc3)=NN2C=O)cc(OC)c1OC (stereo not drawn)
GI50 (SK-OV-3): 3.36 µM
LC50 (concentration killing 50% of cells) (SK-OV-3): 55.8 µM
GI50 (U-251): 2.06 µM
CC50 (U-251): 19.4 µM
GI50 (HL-60(TB)): 2.53 µM
CC50 (HL-60(TB)): 75.8 µM
GI50 (A498): 15.3 µM
CC50 (A498): > 100 µM
GI50 (TK-10): 3.09 µM
LC50 (concentration giving 50% cell loss vs time zero) (TK-10): 38.6 µM
GI50 (OVCAR-4): 3.19 µM
LC50 (OVCAR-4): > 100 µM
GI50 (SF-295): 5.63 µM
LC50 (SF-295): > 100 µM
GI50 (MOLT-4): 3.36 µM
LC50 (MOLT-4): > 100 µM
GI50 (786-0): 2.31 µM
LC50 (786-0): 9.93 µM
GI50 (NCI/ADR-RES): 7.88 µM
CC50 (NCI/ADR-RES): > 100 µM
GI50 (Hs-578T): 3.24 µM
LC50 (50% net cell kill) (Hs-578T): > 100 µM
GI50 (Malme-3M): 3.2 µM
LC50 (Malme-3M): > 100 µM
GI50 (NCI-H23): 20.4 µM
CC50 (NCI-H23): > 100 µM
GI50 (UO-31): 4.96 µM
LC50 (UO-31): 67.5 µM
GI50 (MDA-MB-468): 1.83 µM
LC50 (MDA-MB-468): 40.9 µM
GI50 (MDA-MB-435): 2.1 µM
LC50 (MDA-MB-435): > 100 µM
GI50 (MCF7): 3.23 µM
CC50 (MCF7): > 100 µM
GI50 (ACHN): 3.24 µM
CC50 (ACHN): 47 µM
GI50 (SNB-75): 5.19 µM
LC50 (50% net cell kill) (SNB-75): > 100 µM
GI50 (OVCAR-3): 1.91 µM
LC50 (OVCAR-3): 6.03 µM
GI50 (DU-145): 6.63 µM
LC50 (concentration killing 50% of cells) (DU-145): > 100 µM
GI50 (BT-549): 1.91 µM
LC50 (50% net cell kill vs time zero) (BT-549): 8.23 µM
GI50 (OVCAR-5): 69.2 µM
LC50 (OVCAR-5): > 100 µM
GI50 (NCI-H460): 4.42 µM
LC50 (NCI-H460): > 100 µM
GI50 (HCT-15): 3.56 µM
LC50 (concentration killing 50% of cells relative to time zero) (HCT-15): > 100 µM
GI50 (SF-539): 2.75 µM
CC50 (SF-539): 37.6 µM
GI50 (M14): 3.75 µM
CC50 (M14): 48.3 µM
GI50 (SR): 2.58 µM
LC50 (SR): > 100 µM
GI50 (HCT-116): 3.21 µM
LC50 (HCT-116): > 100 µM
inhibition at 20 µg/mL (Plasmodium falciparum): 5.8%
GI50 (CCRF-CEM): 1.82 µM
LC50 (concentration killing 50% of cells relative to time zero) (CCRF-CEM): > 100 µM
GI50 (SK-MEL-5): 1.98 µM
LC50 (concentration killing 50% of cells present at time zero) (SK-MEL-5): 35.5 µM
GI50 (PC-3): 11.7 µM
LC50 (PC-3): > 100 µM
GI50 (MDA-MB-231): 4.39 µM
LC50 (concentration killing 50% of cells present at time zero) (MDA-MB-231): > 100 µM
